# Data: ChEMBL document CHEMBL5303300, “EUbOPEN Chemogenomics Library - Multiplex” (2023)
# Values joined by “and” are separate entries in the source; they are usually repeats but may differ in a detail not shown here. Equal values may be shown once.
# What was measured:
# U2OS = assay: Multiplex assay against U2OS; type: toxicity, cell-based; conditions: human, number of replicates 2
# In short: (§1)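 Four dyes were applied at seeding to live cells: Hoechst33342, BioTracker Green Microtubule Cytoskeleton Dye, MitoTracker Red and Annexin V Alexa Fluor 680. Imaging after compound addition used a CQ1 microscope at 37°C and 5% CO2. CellPathfinder machine-learning gating then sorted cells into Hoechst high-intensity objects or normal cells, normal cells into healthy, pyknosed or fragmented nuclei, and pyknosed cells into mitotic or apoptotic, with tubulin, mitochondrial-mass and membrane-permeability phenotypes given as per cents of healthy-nucleus cells.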
# Fibroblast = assay: Multiplex assay against human fibroblast; type: toxicity, cell-based; conditions: number of replicates 2; in short: as §1
# [1] = 12 h, 0 µM, compound concentration 0 uM
# [2] = 12 h, 1 µM, compound concentration 1 uM
# [3] = 24 h, 0 µM, compound concentration 0 uM
# [4] = 24 h, 1 µM, compound concentration 1 uM
# [5] = 48 h, 0 µM, compound concentration 0 uM
# [6] = 48 h, 1 µM, compound concentration 1 uM
smiles,measurement,setting,value
COc1cc(C(N)=O)ccc1Nc1ncc2c(n1)N(CCC(C)C)[C@H](C)C(=O)N2C,Population Apoptotic (%),U2OS; [1],42% and 75%
same,Population Healthy Nuclei (%),U2OS; [1],45% and 69%
same,Population Hoechst High Intensity Objects (%),U2OS; [1],0%
same,Population Membrane Permeable-Phenotype (%),U2OS; [1],31% and 42%
same,Population Mitochondria Different-Phenotype (%),U2OS; [1],15% and 27%
same,Population Mitotic Cells (%),U2OS; [1],57% and 24%
same,Population Normal (%),U2OS; [1],100%
same,Population Pyknosed Nuclei (%),U2OS; [1],16% and 18%
same,Population Tubulin-Different-Phenotype (%),U2OS; [1],78% and 56%
same,Population Apoptotic (%),U2OS; [2],100% and 61%
same,Population Healthy Nuclei (%),U2OS; [2],66% and 76%
same,Population Hoechst High Intensity Objects (%),U2OS; [2],0%
same,Population Membrane Permeable-Phenotype (%),U2OS; [2],7% and 1%
same,Population Normal (%),U2OS; [2],100%
same,Population Pyknosed Nuclei (%),U2OS; [2],4% and 14%
same,Population Tubulin-Different-Phenotype (%),U2OS; [2],92% and 81%
same,Population Apoptotic (%),U2OS; [3],100% and 89%
same,Population Fragmented Nuclei (%),U2OS; [3],46% and 22%
same,Population Healthy Nuclei (%),U2OS; [3],41% and 54%
same,Population Hoechst High Intensity Objects (%),U2OS; [3],0%
same,Population Membrane Permeable-Phenotype (%),U2OS; [3],76% and 33%
same,Population Mitochondria Different-Phenotype (%),U2OS; [3],70% and 40%
same,Population Mitotic Cells (%),U2OS; [3],0% and 10%
same,Population Normal (%),U2OS; [3],100%
same,Population Pyknosed Nuclei (%),U2OS; [3],12% and 23%
same,Population Tubulin-Different-Phenotype (%),U2OS; [3],88% and 47%
same,Population Apoptotic (%),U2OS; [4],66% and 94%
same,Population Healthy Nuclei (%),U2OS; [4],32% and 73%
same,Population Hoechst High Intensity Objects (%),U2OS; [4],0%
same,Population Normal (%),U2OS; [4],100%
same,Population Pyknosed Nuclei (%),U2OS; [4],12% and 8%
same,Population Tubulin-Different-Phenotype (%),U2OS; [4],87% and 85%
same,Population Apoptotic (%),U2OS; [5],75% and 95%
same,Population Fragmented Nuclei (%),U2OS; [5],57% and 39%
same,Population Healthy Nuclei (%),U2OS; [5],34% and 30%
same,Population Hoechst High Intensity Objects (%),U2OS; [5],0%
same,Population Membrane Permeable-Phenotype (%),U2OS; [5],82% and 72%
same,Population Mitochondria Different-Phenotype (%),U2OS; [5],70%
same,Population Normal (%),U2OS; [5],100%
same,Population Tubulin-Different-Phenotype (%),U2OS; [5],76% and 82%
same,Population Apoptotic (%),U2OS; [6],100% and 84%
same,Population Fragmented Nuclei (%),U2OS; [6],61% and 25%
same,Population Hoechst High Intensity Objects (%),U2OS; [6],0%
same,Population Mitotic Cells (%),U2OS; [6],0% and 15%
same,Population Normal (%),U2OS; [6],100%
same,Population Pyknosed Nuclei (%),U2OS; [6],17% and 12%
same,Population Tubulin-Different-Phenotype (%),U2OS; [6],100% and 93%
same,Population Apoptotic (%),Fibroblast; [1],87% and 56%
same,Population Fragmented Nuclei (%),Fibroblast; [1],48% and 61%
same,Population Healthy Nuclei (%),Fibroblast; [1],41% and 32%
same,Population Hoechst High Intensity Objects (%),Fibroblast; [1],0%
same,Population Mitochondria Different-Phenotype (%),Fibroblast; [1],0% and 3%
same,Population Normal (%),Fibroblast; [1],100%
same,Population Pyknosed Nuclei (%),Fibroblast; [1],9% and 5%
same,Population Tubulin-Different-Phenotype (%),Fibroblast; [1],79% and 61%
same,Total Cell Count,Fibroblast; [1],166 and 267
same,Population Apoptotic (%),Fibroblast; [2],56% and 34%
same,Population Fragmented Nuclei (%),Fibroblast; [2],17% and 20%
same,Population Healthy Nuclei (%),Fibroblast; [2],57% and 64%
same,Population Hoechst High Intensity Objects (%),Fibroblast; [2],0%
same,Population Membrane Permeable-Phenotype (%),Fibroblast; [2],7% and 15%
same,Population Mitochondria Different-Phenotype (%),Fibroblast; [2],0% and 2%
same,Population Mitotic Cells (%),Fibroblast; [2],43% and 65%
same,Population Normal (%),Fibroblast; [2],99% and 100%
same,Population Pyknosed Nuclei (%),Fibroblast; [2],25% and 15%
same,Population Tubulin-Different-Phenotype (%),Fibroblast; [2],22% and 28%
same,Total Cell Count,Fibroblast; [2],148 and 165
same,Population Apoptotic (%),Fibroblast; [3],80% and 69%
same,Population Fragmented Nuclei (%),Fibroblast; [3],54% and 72%
same,Population Healthy Nuclei (%),Fibroblast; [3],29% and 21%
same,Population Hoechst High Intensity Objects (%),Fibroblast; [3],0%
same,Population Membrane Permeable-Phenotype (%),Fibroblast; [3],17% and 9%
same,Population Mitochondria Different-Phenotype (%),Fibroblast; [3],4% and 7%
same,Population Mitotic Cells (%),Fibroblast; [3],19% and 30%
same,Population Normal (%),Fibroblast; [3],100%
same,Population Tubulin-Different-Phenotype (%),Fibroblast; [3],78% and 65%
same,Total Cell Count,Fibroblast; [3],162 and 237
same,Population Apoptotic (%),Fibroblast; [4],54% and 61%
same,Population Fragmented Nuclei (%),Fibroblast; [4],13% and 27%
same,Population Healthy Nuclei (%),Fibroblast; [4],65% and 56%
same,Population Hoechst High Intensity Objects (%),Fibroblast; [4],0%
same,Population Membrane Permeable-Phenotype (%),Fibroblast; [4],10% and 5%
same,Population Mitochondria Different-Phenotype (%),Fibroblast; [4],0%
same,Population Mitotic Cells (%),Fibroblast; [4],45% and 38%
same,Population Normal (%),Fibroblast; [4],100%
same,Population Pyknosed Nuclei (%),Fibroblast; [4],20% and 15%
same,Population Tubulin-Different-Phenotype (%),Fibroblast; [4],10% and 14%
same,Total Cell Count,Fibroblast; [4],152 and 166
